{
  "source": "ChEMBL document CHEMBL2331435",
  "about": "“Structure-activity relationship study of vitamin k derivatives yields highly potent neuroprotective agents” (J Med Chem, 2013)",
  "key": {"[1]": {"test_system": "HT-22", "test": "Antioxidant activity in mouse HT22 cells assessed as reduction in glutamate-induced upregulation of HO1 gene expression at 250 nM after 16 hrs by qRT-PCR analysis relative to glutamate-treated control", "format": "functional, cell-based", "how_it_was_run": "(§1)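 HT22 cells were seeded at 3.0 × 10^5 per well and cultured overnight, then treated with or without 10 mM glutamate plus compound (DMSO stock) for 16 h. Cells were trypsinized and washed in cold Ca/Mg-free HBSS. HO-1 and NQO-1 mRNA were measured by qRT-PCR with β2-microglobulin as reference gene, and fold change was calculated by the Livak method.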"}, "[2]": {"test_system": "HT-22", "test": "Neuroprotective activity in mouse HT22 cells assessed as reduction of glutamate-induced mitochondrial superoxide generation at 250 nM after 8 hrs by MitoSOX RED staining-based fluorescence microscopic analysis", "format": "functional, cell-based", "how_it_was_run": "(§2)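 HT22 cells were given 10 mM glutamate plus compound for 8 h, then co-stained with MitoSOX Red (5 μM final) and Mitotracker Deep Red (10 nM final) for 20 min. Cells were washed twice with HBSS and imaged live by fluorescence microscopy in HBSS.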"}, "[3]": {"test_system": "HT-22", "test": "Antioxidant activity in mouse HT22 cells assessed as reduction in glutamate-induced upregulation of NQO1 gene expression at 250 nM after 16 hrs by qRT-PCR analysis relative to glutamate-treated control", "format": "functional, cell-based", "how_it_was_run": "as §1"}, "[4]": {"test_system": "Mus musculus", "test": "Toxicity in BALB/cByJ mouse assessed as biochemical parameters at 50 mg/kg, ip daily for 3 weeks measured 2 hrs after final injection", "format": "organism-based", "set-up": "dose 50 mg/kg, route intraperitoneal", "details": "in vivo"}, "[5]": {"test_system": "HT-22", "test": "Antioxidant activity in mouse HT22 cells assessed as prevention of glutamate-induced intracellular accumulation of free radicals at 250 nM after 8 hrs by spectrofluorometric analysis", "format": "functional, cell-based", "how_it_was_run": "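HT22 cells were seeded at 5.0 × 10^3 per well and cultured overnight, then given 10 mM glutamate plus compound for 8 h. Rho123 was added at 5 μM final for 20 min, cells were washed twice with HBSS, and oxidized Rho123 fluorescence was read at 500 nm excitation and 536 nm emission.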"}, "[6]": {"test_system": "HT-22", "test": "Antioxidant activity in mouse HT22 cells assessed as upregulation of HO1 gene expression at 250 nM after 16 hrs by qRT-PCR analysis in the absence of glutamate", "format": "functional, cell-based", "how_it_was_run": "as §1"}, "[7]": {"test_system": "HT-22", "test": "Antioxidant activity in mouse HT22 cells assessed as upregulation of HO1 protein expression 8 hrs by Western blotting analysis", "format": "functional, cell-based"}, "[8]": {"test_system": "HT-22", "test": "Neuroprotective activity in mouse HT22 cells assessed as prevention from tBuOOH-induced oxidative cell death after 3 hrs by MTS assay", "format": "functional, cell-based", "how_it_was_run": "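HT22 cells were seeded at 5.0 × 10^3 per well and cultured overnight, then exposed to 50 μM t-BuOOH (final) plus compound for 3 h. Medium was removed, cells were washed with HBSS and returned to normal medium. MTS was added 24 h after initial treatment, absorbance was read at 490 nm after 2 h, and viability was expressed as percent of untreated cells.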"}, "[9]": {"test_system": "HT-22", "test": "Ratio of VK2 IC50 to 2-((4-Chlorobenzyl)amino)naphthalene-1,4-dione IC50 for prevention from glutamate-induced oxidative cell death in mouse HT22 cells", "format": "functional"}, "[10]": {"test": "Neurotoxicity in mouse HT22 cells assessed as cell viability after 24 hrs by MTS assay", "format": "toxicity, cell-based, HT-22", "details": "read-out: TC50", "how_it_was_run": "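HT22 cells were seeded at 5.0 × 10^3 per well, cultured overnight, and treated with a range of compound concentrations without glutamate for 24 h. MTS was added for 2 h and absorbance read at 490 nm. Viability was expressed as percent of untreated cells, and TC50 was fit from titration curves (7- or 12-point, n = 3–4).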"}, "[11]": {"test_system": "HT-22", "test": "Antioxidant activity in mouse HT22 cells assessed as reduction in glutamate-induced upregulation of HO1 gene expression at 250 nM after 16 hrs by qRT-PCR analysis relative to untreated control", "format": "functional, cell-based", "how_it_was_run": "as §1"}, "[12]": {"test_system": "HT-22", "test": "Neuroprotective activity in mouse HT22 cells assessed as reduction of glutamate-induced mitochondrial fragmentation at 250 nM after 8 hrs by Mitotracker DR staining-based fluorescence microscopic analysis", "format": "functional, cell-based", "how_it_was_run": "as §2"}, "[13]": {"test_system": "Mus musculus", "test": "Toxicity in BALB/cByJ mouse assessed as weight loss at 50 mg/kg, ip daily for 3 weeks measured 2 hrs after final injection", "format": "organism-based", "set-up": "dose 50 mg/kg, route intraperitoneal", "details": "in vivo"}, "[14]": {"test": "Therapeutic index, ratio of cytotoxic TC50 for mouse HT22 cells to neuroprotective PD50 for mouse HT22 cells", "format": "cell-based, HT-22", "details": "read-out: TI"}, "[15]": {"test_system": "HT-22", "test": "Neuroprotective activity in mouse HT22 cells assessed as prevention from glutamate-induced oxidative cell death by MTS assay", "format": "functional", "how_it_was_run": "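HT22 cells grown in high-glucose DMEM with 10% FBS and antibiotic-antimycotic at 37°C, 5% CO2. Seeded at 5.0 × 10^3 cells/well overnight, then given 10 mM glutamate (final) plus compound from DMSO stock. MTS added 24 h after treatment, 2 h at 37°C, A490 read. Viability taken as % of untreated cells. PC50 from 12-point titrations; experiments repeated at least four times.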"}, "[16]": {"test_system": "Mus musculus", "test": "Toxicity in BALB/cByJ mouse assessed as outward signs of distress at 50 mg/kg, ip daily for 3 weeks measured 2 hrs after final injection", "format": "organism-based", "set-up": "dose 50 mg/kg, route intraperitoneal", "details": "in vivo"}, "[17]": {"molecular_target": "T1, Serine/threonine-protein phosphatase PGAM5, mitochondrial (Mus musculus) (UniProt Q8BX10)", "T1 sequence (whole entry)": "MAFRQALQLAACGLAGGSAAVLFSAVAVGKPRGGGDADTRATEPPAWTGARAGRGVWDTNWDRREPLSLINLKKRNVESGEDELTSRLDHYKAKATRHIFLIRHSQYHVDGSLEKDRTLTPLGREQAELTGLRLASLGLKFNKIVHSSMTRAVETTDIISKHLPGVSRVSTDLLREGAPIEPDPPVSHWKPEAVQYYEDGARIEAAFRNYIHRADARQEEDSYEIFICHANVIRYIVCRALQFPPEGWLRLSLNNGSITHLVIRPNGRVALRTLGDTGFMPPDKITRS", "test": "Inhibition of glutamate-induced increase in lower band of PGAM5 in mouse HT22 cells at 125 nM after 16 hrs by Western blotting analysis", "format": "cell-based", "details": "HT-22", "how_it_was_run": "(§3)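 HT22 cells were treated with 10 mM glutamate plus compound for 16 h, harvested, and lysed in low-salt buffer (50 mM Tris-HCl pH 7.4, 150 mM NaCl, 10% glycerol, Triton X-100, protease/phosphatase inhibitors) for 30 min with a brief sonication. Lysates were run on 4–12% gels and immunoblotted for phospho-Drp1 Ser637, total Drp1, PGAM5, actin and α-tubulin, then analyzed by densitometry.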"}, "[18]": {"test_system": "Mus musculus", "test": "Toxicity in BALB/cByJ mouse assessed as outward signs of pain at 50 mg/kg, ip daily for 3 weeks measured 2 hrs after final injection", "format": "organism-based", "set-up": "dose 50 mg/kg, route intraperitoneal", "details": "in vivo"}, "[19]": {"test_system": "Radical scavenging activity", "test": "Antioxidant activity assessed as DPPH free radical scavenging activity at 20 uM", "format": "functional", "how_it_was_run": "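Test agents at 20 μM final, added to 100 μM DPPH in methanol; absorbance at 517 nm monitored immediately for 10 min. Trolox and ascorbic acid served as positive controls, and the rate of absorbance loss was taken as antioxidant potency.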"}, "[20]": {"test_system": "HT-22", "test": "Antioxidant activity in mouse HT22 cells assessed as upregulation of NQO1 gene expression at 250 nM after 16 hrs by qRT-PCR analysis in the absence of glutamate", "format": "functional, cell-based", "how_it_was_run": "as §1"}, "[21]": {"test_system": "HT-22", "test": "Antioxidant activity in mouse HT22 cells assessed as upregulation of NQO1 protein expression 8 hrs by Western blotting analysis", "format": "functional, cell-based"}, "[22]": {"molecular_target": "Dynamin-1-like protein (Mus musculus) (UniProt Q8K1M6)", "sequence (Q8K1M6 whole entry)": "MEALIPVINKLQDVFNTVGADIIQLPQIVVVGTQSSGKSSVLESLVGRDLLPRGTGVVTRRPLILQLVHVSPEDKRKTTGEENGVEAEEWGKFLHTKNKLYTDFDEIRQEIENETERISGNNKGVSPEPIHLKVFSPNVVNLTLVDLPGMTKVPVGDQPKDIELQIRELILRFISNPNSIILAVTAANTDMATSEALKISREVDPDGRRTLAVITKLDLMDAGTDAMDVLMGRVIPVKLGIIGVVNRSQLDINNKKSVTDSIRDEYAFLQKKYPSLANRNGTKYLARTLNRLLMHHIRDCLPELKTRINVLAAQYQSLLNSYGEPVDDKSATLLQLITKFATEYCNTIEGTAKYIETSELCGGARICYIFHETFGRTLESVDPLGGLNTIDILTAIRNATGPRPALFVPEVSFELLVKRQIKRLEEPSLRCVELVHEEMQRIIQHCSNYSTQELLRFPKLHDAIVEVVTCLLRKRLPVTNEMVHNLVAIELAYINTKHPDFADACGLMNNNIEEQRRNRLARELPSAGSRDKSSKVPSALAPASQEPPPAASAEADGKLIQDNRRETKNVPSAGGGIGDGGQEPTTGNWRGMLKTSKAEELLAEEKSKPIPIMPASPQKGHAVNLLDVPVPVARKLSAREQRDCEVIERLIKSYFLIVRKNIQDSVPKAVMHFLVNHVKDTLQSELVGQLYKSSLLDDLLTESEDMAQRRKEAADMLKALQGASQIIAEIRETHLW", "test": "Inhibition of glutamate-induced decrease in DRP1 phosphorylation at serine 637 in mouse HT22 cells at 125 nM after 16 hrs by Western blotting analysis", "format": "cell-based", "details": "HT-22", "how_it_was_run": "as §3"}},
  "note": "Activity calls are given as the source filed them. The calls are words filed in the database; no cut-off is given here.",
  "data": [
    {"smiles": "O=C1C=C(NCc2cccc(Cl)c2)C(=O)c2ccccc21", "values": [
      {"measurement": "Activity", "setting": "[1]", "value": "Active"},
      {"measurement": "Activity", "setting": "[2]", "value": "Active"},
      {"measurement": "Activity", "setting": "[3]", "value": "inactive"},
      {"measurement": "Activity", "setting": "[4]", "value": "Non-toxic"},
      {"measurement": "Activity", "setting": "[5]", "value": "Active"},
      {"measurement": "Activity", "setting": "[6]", "value": "inactive"},
      {"measurement": "Activity", "setting": "[7]", "value": "inactive"},
      {"measurement": "Activity", "setting": "[8]", "value": "Active"},
      {"measurement": "Ratio IC50", "setting": "[9]", "value": ">10"},
      {"measurement": "CC50 at 24 h", "setting": "[10]", "value": "> 100", "unit": "µM"},
      {"measurement": "Activity", "setting": "[11]", "value": "inactive"},
      {"measurement": "Activity", "setting": "[12]", "value": "Active"},
      {"measurement": "Activity", "setting": "[13]", "value": "Non-toxic"},
      {"measurement": "selectivity ratio", "setting": "[14]", "value": "> 3230"},
      {"measurement": "PD50", "setting": "[15]", "value": 31, "unit": "nM"},
      {"measurement": "Activity", "setting": "[16]", "value": "Non-toxic"},
      {"measurement": "inhibition", "setting": "[17]", "value": "Active"},
      {"measurement": "Activity", "setting": "[18]", "value": "Non-toxic"},
      {"measurement": "Activity", "setting": "[19]", "value": "inactive"},
      {"measurement": "Activity", "setting": "[20]", "value": "inactive"},
      {"measurement": "Activity", "setting": "[21]", "value": "inactive"},
      {"measurement": "inhibition", "setting": "[22]", "value": "Active"}
    ]}
  ]
}
